Measurements gathered from unrelated publications.
Compare with care: the assays were run in different laboratories. ≈ marks a conversion by molar mass, not a printed value.
Organism: Mycobacterium tuberculosis
Read-out: microbial growth
Strain: H37RV

Compound | conditions | measurement | result
COc1ccc(-c2cc(C(F)(F)F)c3c(N)c(C(=O)Nc4ccc(C)c(C)c4)sc3n2)cc1 | – | IC50 | > 100 µM
Fc1ccc(CCOc2cc(-c3ccccn3)nc3nncn23)cc1 | – | MIC | > 100 µM
O=c1[nH]c2cc(CO)c(Cl)cc2c(=O)n1Cc1cccnc1 | – | MIC90 | > 100 µM
COc1ccc(-c2cc(C(F)(F)F)c3cc(C(=O)NC(C)c4ccccc4)sc3n2)cc1 (stereo not drawn) | – | IC50 | 2.5 µM
CCc1ccc(CCNc2cc(-c3ccccn3)nc3nnc(C4CC4)n23)cc1 | 5 days | MIC | 17 to 50 µM (≈ 6.54 to 19.2 µg/mL)
O=c1c2cc(Cl)ncc2[nH]c(=S)n1Cc1cccnc1 | – | MIC90 | 17.6 µM (≈ 5.36 µg/mL)
COc1ccc(-c2cc(C(F)(F)F)c3c(N)c(C(=O)Nc4cccc(C)c4C)sc3n2)cc1OC | – | IC50 | > 100 µM
NCC[C@H](O)C(=O)N[C@@H]1C[C@H](N)[C@@H](O[C@H]2O[C@H](CN)[C@@H](O)[C@H](O)[C@H]2O)[C@H](O)[C@H]1O[C@H]1O[C@H](CO)[C@@H](O)[C@H](N)[C@H]1O | 2.5 µg/mL | inhibition | ~90%
NC(=O)c1cncc(Cn2c(=S)[nH]c3cc(CO)c(Cl)cc3c2=O)c1 | – | MIC90 | 17.2 µM (≈ 6.48 µg/mL)
